Experimental data from different studies.
Compare with care: the assays were run in different laboratories.
Target: Calcium/calmodulin-dependent protein kinase type II subunit gamma (CAMK2G, Homo sapiens, UniProt Q13555)

CN1CCN(C(=O)c2ccc(NC(=O)Nc3ccc(N(C)c4ccnc(Nc5ccc(CS(C)(=O)=O)cc5)n4)cc3)cc2)CC1  remaining binding (binding; 1 µM): 100%
C1=C/COCc2cc(ccc2OCCN2CCCC2)Nc2nccc(n2)-c2cccc(c2)COC/1  remaining binding (binding; 0.1 µM): 89%
CCCCC(=O)Nc1ccc(-c2ccc3ncn(CCC)c(=O)c3c2)cn1  remaining binding (binding, competition with immobilised ligand; 0.5 µM): 100%
CO[C@@H]1[C@H](N(C)C(=O)c2ccccc2)C[C@H]2O[C@]1(C)n1c3ccccc3c3c4c(c5c6ccccc6n2c5c31)C(=O)NC4  inhibition (enzyme activity, inhibitor; 1 µM): 90%
Cc1cc(O)c(-c2ccc([C@@H](C)CN(C)C)cc2)c2c1[nH]c(=O)c1sccc12  inhibition (cell-free assay, inhibitor; 0.1 µM, lysate): -11.1%
C[C@H]1CC[C@H](n2c3cnccc3c3cnc(Nc4ccc5c(n4)CCN(C(=O)CO)C5)nc32)CC1  remaining binding (binding; 1 µM): 40%
CC#CC(=O)N1CCC[C@H]1c1nc(-c2ccc(C(=O)Nc3ccccn3)cc2)c2c(N)nccn12  inhibition (enzyme activity, inhibitor; 1 µM): 0%
CC(C)S(=O)(=O)c1ccc2nccc(Nc3ccc4sc(C5CCCC5)nc4c3)c2c1  activity vs control (enzyme activity, inhibitor; 1 µM): 104%
